Measurements from ChEMBL document CHEMBL1150119, “Cytotoxic germacranolides from Inula verbascifolia subsp. methanea” (J Nat Prod, 2002).
Values after ≈ are worked out from the molar mass of the structure shown.

Experiments:
Format in all cases: functional, cell-based
HT-29 = assay: Cytotoxicity against human HT-29 cells after 48 hrs by MTT assay; conditions: HT-29, 48 h
Outline: (§1)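 Adherent human tumor cells kept in DMEM with 10% FBS, penicillin and streptomycin, at 37 °C under 5% CO₂ and 85% humidity, and subcultured with trypsin-EDTA. Cells were seeded at 5000/well and compounds in DMSO were added 24 h later. After 48 h, medium was swapped for MTT (1 mg/mL final, serum-free phenol-red-free RPMI) for 4 h. Formazan was dissolved in 2-propanol and read at 550 nm against 690 nm reference.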

HCT-116 = assay: Cytotoxicity against human HCT116 cells after 48 hrs by MTT assay; conditions: HCT-116, 48 h; outline: as §1
[1] = Cytotoxicity against human HRT18 cells after 48 hrs by MTT assay; conditions: HRT-18, 48 h; outline: as §1
MCF7 = assay: Cytotoxicity against human MCF7 cells expressing estrogen receptor after 48 hrs by MTT assay; conditions: MCF7, 48 h; outline: as §1
LNCaP = assay: Cytotoxicity against human LNCAP cells expressing androgen receptor after 48 hrs by MTT assay; outline: as §1
PC-3 = assay: Cytotoxicity against human PC3 cells after 48 hrs by MTT assay; conditions: PC-3, 48 h; outline: as §1

| SMILES | IC50 (HT-29) [µg/mL] | IC50 (HCT-116) [µg/mL] | IC50 [1] [µg/mL] | IC50 (MCF7) [µg/mL] | IC50 (LNCaP) [µg/mL] | IC50 (PC-3) [µg/mL] |
| --- | --- | --- | --- | --- | --- | --- |
| COc1cccc2c1C(=O)c1c(O)c3c(c(O)c1C2=O)C[C@@](O)(C(C)=O)C[C@@H]3O[C@H]1C[C@H](N)[C@H](O)[C@H](C)O1.Cl [DAUNORUBICIN HYDROCHLORIDE] | 0.072 | 0.28 | 0.11 | 0.12 | 0.011 | 0.23 |
| C=C1C(=O)O[C@@H]2[C@H]3O[C@]3(C)CC/C=C(\C)[C@@H](OC(=O)CC(C)(C)O)C[C@@H]12 | 17.5 (≈ 48 µM) | 14.1 (≈ 38.7 µM) | 14.9 (≈ 40.9 µM) | > 40 | 34.2 (≈ 93.8 µM) | 18.2 (≈ 49.9 µM) |
| C=C1C(=O)O[C@@H]2[C@H]3O[C@]3(C)CC/C=C(\C)[C@@H](OC(=O)C(C)C(C)O)C[C@@H]12 (some centres undefined) | 11.7 (≈ 32.1 µM) | 0.39 (≈ 1.07 µM) | 13.4 (≈ 36.8 µM) | > 40 | 25.4 (≈ 69.7 µM) | 11.3 (≈ 31 µM) |
| C=C1C(=O)O[C@@H]2[C@H]3O[C@]3(C)CC/C=C(\C)[C@@H](OC(=O)CC(C)(O)CC)C[C@@H]12 (some centres undefined) | 11.7 (≈ 30.9 µM) | 7.1 (≈ 18.8 µM) | 8.75 (≈ 23.1 µM) | > 40 | 30.2 (≈ 79.8 µM) | 15.7 (≈ 41.5 µM) |
